Laboratory results: ChEMBL document CHEMBL5724801, “EUbOPEN Chemogenomics Library - Multiplex” (2024)
“And” between values parts separate entries of the source, which are not always exact repeats. Identical values can stand only once.

Tested on: U2OS
Assay: Multiplex assay against U2OS
Type: toxicity, cell-based
Conditions: human
Method in brief: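 At seeding, live cells were stained with Hoechst33342, BioTracker Green Microtubule Cytoskeleton Dye, MitoTracker Red and Annexin V Alexa Fluor 680. After compound addition they were imaged on a CQ1 microscope at 37°C and 5% CO2, and CellPathfinder machine-learning gating sorted them into Hoechst high-intensity objects or normal cells, with normal cells further split into healthy, pyknosed or fragmented nuclei and pyknosed cells into mitotic or apoptotic. Tubulin, mitochondrial-mass and membrane-permeability phenotypes are given as per cents of cells with healthy nuclei.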

[1] = 12 h, 1 µM, compound concentration 1 uM
[2] = 12 h, 10 µM, compound concentration 10 uM
[3] = 24 h, 1 µM, compound concentration 1 uM
[4] = 24 h, 10 µM, compound concentration 10 uM
[5] = 48 h, 1 µM, compound concentration 1 uM
[6] = 48 h, 10 µM, compound concentration 10 uM

CN1C[C@H](C(=O)N[C@]2(C)O[C@@]3(O)[C@@H]4CCCN4C(=O)[C@H](Cc4ccccc4)N3C2=O)C[C@@H]2c3cccc4[nH]cc(c34)C[C@H]21.CS(=O)(=O)O [DIHYDROERGOTAMINE MESYLATE]
Population Apoptotic (%) [1]: 82% and 84%
Population Fragmented Nuclei (%) [1]: 24% and 23%
Population Healthy Nuclei (%) [1]: 65% and 63%
Population Hoechst High Intensity Objects (%) [1]: 1%
Population Membrane Permeable-Phenotype (%) [1]: 6% and 14%
Population Mitochondria Different-Phenotype (%) [1]: 2% and 1%
Population Mitotic Cells (%) [1]: 17% and 15%
Population Normal (%) [1]: 98%
Population Pyknosed Nuclei (%) [1]: 10% and 13%
Population Tubulin-Different-Phenotype (%) [1]: 2% and 7%
Total Cell Count [1]: 233 and 101
Population Apoptotic (%) [2]: 71% and 100%
Population Fragmented Nuclei (%) [2]: 19%
Population Healthy Nuclei (%) [2]: 73% and 77%
Population Hoechst High Intensity Objects (%) [2]: 2% and 1%
Population Membrane Permeable-Phenotype (%) [2]: 5%
Population Mitochondria Different-Phenotype (%) [2]: 1% and 0%
Population Normal (%) [2]: 97% and 98%
Population Pyknosed Nuclei (%) [2]: 7% and 2%
Population Tubulin-Different-Phenotype (%) [2]: 3% and 0%
Total Cell Count [2]: 298 and 144
Population Apoptotic (%) [3]: 89% and 100%
Population Fragmented Nuclei (%) [3]: 23% and 21%
Population Healthy Nuclei (%) [3]: 67% and 65%
Population Hoechst High Intensity Objects (%) [3]: 0% and 1%
Population Membrane Permeable-Phenotype (%) [3]: 2% and 8%
Population Mitochondria Different-Phenotype (%) [3]: 0% and 2%
Population Mitotic Cells (%) [3]: 10% and 0%
Population Normal (%) [3]: 99% and 98%
Population Pyknosed Nuclei (%) [3]: 9% and 13%
Population Tubulin-Different-Phenotype (%) [3]: 2% and 4%
Total Cell Count [3]: 307 and 132
Population Apoptotic (%) [4]: 88% and 92%
Population Fragmented Nuclei (%) [4]: 18% and 16%
Population Healthy Nuclei (%) [4]: 73% and 75%
Population Hoechst High Intensity Objects (%) [4]: 1%
Population Membrane Permeable-Phenotype (%) [4]: 4%
Population Mitochondria Different-Phenotype (%) [4]: 2%
Population Mitotic Cells (%) [4]: 11% and 7%
Population Normal (%) [4]: 98%
Population Pyknosed Nuclei (%) [4]: 8%
Population Tubulin-Different-Phenotype (%) [4]: 2% and 1%
Total Cell Count [4]: 337 and 163
Population Apoptotic (%) [5]: 80% and 90%
Population Fragmented Nuclei (%) [5]: 14% and 11%
Population Healthy Nuclei (%) [5]: 78% and 76%
Population Hoechst High Intensity Objects (%) [5]: 2% and 1%
Population Membrane Permeable-Phenotype (%) [5]: 2% and 6%
Population Mitochondria Different-Phenotype (%) [5]: 2%
Population Mitotic Cells (%) [5]: 19% and 10%
Population Normal (%) [5]: 97% and 98%
Population Pyknosed Nuclei (%) [5]: 7% and 11%
Population Tubulin-Different-Phenotype (%) [5]: 1% and 4%
Total Cell Count [5]: 427 and 173
Population Apoptotic (%) [6]: 95% and 100%
Population Fragmented Nuclei (%) [6]: 14% and 19%
Population Healthy Nuclei (%) [6]: 75% and 72%
Population Hoechst High Intensity Objects (%) [6]: 3%
Population Membrane Permeable-Phenotype (%) [6]: 7% and 3%
Population Mitochondria Different-Phenotype (%) [6]: 3% and 1%
Population Mitotic Cells (%) [6]: 4% and 0%
Population Normal (%) [6]: 96%
Population Pyknosed Nuclei (%) [6]: 9% and 8%
Population Tubulin-Different-Phenotype (%) [6]: 3% and 2%
Total Cell Count [6]: 452 and 217

CC(C)CNc1nc(N2CCN(CC3CCCOC3)CC2)ncc1C(=O)NCc1ccccc1 (stereo unspecified)
Population Apoptotic (%) [1]: 35.29% and 54.55%
Population Fragmented Nuclei (%) [1]: 1.32% and 3.94%
Population Healthy Nuclei (%) [1]: 85.22% and 78.74%
Population Hoechst High Intensity Objects (%) [1]: 0%
Population Membrane Permeable-Phenotype (%) [1]: 0.93% and 5%
Population Mitotic Cells (%) [1]: 64.71% and 45.45%
Population Normal (%) [1]: 100%
Population Pyknosed Nuclei (%) [1]: 13.46% and 17.32%
Population Tubulin-Different-Phenotype (%) [1]: 3.1% and 1%
Total Cell Count [1]: 379 and 127
Population Apoptotic (%) [2]: 51.14% and 36.59%
Population Fragmented Nuclei (%) [2]: 1.76% and 7.28%
Population Healthy Nuclei (%) [2]: 72.35% and 65.56%
Population Hoechst High Intensity Objects (%) [2]: 0%
Population Membrane Permeable-Phenotype (%) [2]: 22.36% and 30.3%
Population Mitochondria Different-Phenotype (%) [2]: 72.36% and 89.9%
Population Mitotic Cells (%) [2]: 48.86% and 63.41%
Population Normal (%) [2]: 100%
Population Pyknosed Nuclei (%) [2]: 25.88% and 27.15%
Population Tubulin-Different-Phenotype (%) [2]: 97.15% and 94.95%
Total Cell Count [2]: 340 and 151
Population Apoptotic (%) [3]: 43.1% and 31.82%
Population Fragmented Nuclei (%) [3]: 1.29% and 7.91%
Population Healthy Nuclei (%) [3]: 86.27% and 76.26%
Population Hoechst High Intensity Objects (%) [3]: 0.21% and 0%
Population Membrane Permeable-Phenotype (%) [3]: 2.49% and 9.43%
Population Mitotic Cells (%) [3]: 56.9% and 68.18%
Population Normal (%) [3]: 99.79% and 100%
Population Pyknosed Nuclei (%) [3]: 12.45% and 15.83%
Population Tubulin-Different-Phenotype (%) [3]: 3.98% and 4.72%
Population Apoptotic (%) [4]: 71.3% and 64%
Population Fragmented Nuclei (%) [4]: 3.28% and 4.55%
Population Healthy Nuclei (%) [4]: 67.21% and 62.99%
Population Hoechst High Intensity Objects (%) [4]: 0%
Population Membrane Permeable-Phenotype (%) [4]: 17.07% and 18.56%
Population Mitochondria Different-Phenotype (%) [4]: 81.3% and 91.75%
Population Mitotic Cells (%) [4]: 28.7% and 36%
Population Normal (%) [4]: 100%
Population Pyknosed Nuclei (%) [4]: 29.51% and 32.47%
Population Tubulin-Different-Phenotype (%) [4]: 97.15% and 93.81%
Total Cell Count [4]: 366 and 154
Population Apoptotic (%) [5]: 58.06% and 46.43%
Population Fragmented Nuclei (%) [5]: 2.14% and 3.47%
Population Healthy Nuclei (%) [5]: 86.13% and 80.35%
Population Hoechst High Intensity Objects (%) [5]: 0%
Population Membrane Permeable-Phenotype (%) [5]: 1.02% and 4.32%
Population Mitotic Cells (%) [5]: 41.94% and 53.57%
Population Normal (%) [5]: 100%
Population Pyknosed Nuclei (%) [5]: 11.73% and 16.18%
Population Tubulin-Different-Phenotype (%) [5]: 2.64% and 6.47%
Population Apoptotic (%) [6]: 80.41% and 90%
Population Fragmented Nuclei (%) [6]: 7.04% and 6.08%
Population Healthy Nuclei (%) [6]: 55.78% and 60.14%
Population Hoechst High Intensity Objects (%) [6]: 0%
Population Membrane Permeable-Phenotype (%) [6]: 13.06% and 17.98%
Population Mitochondria Different-Phenotype (%) [6]: 79.28% and 93.26%
Population Mitotic Cells (%) [6]: 19.59% and 10%
Population Normal (%) [6]: 100%
Population Pyknosed Nuclei (%) [6]: 37.19% and 33.78%
Population Tubulin-Different-Phenotype (%) [6]: 96.4% and 88.76%
Total Cell Count [6]: 398 and 148
